According to ChEMBL document CHEMBL1138409, “Diaryl substituted pyrazoles as potent CCR2 receptor antagonists” (Bioorg Med Chem Lett, 2007):
The source made the active and inactive calls. No cut-off for these calls is given here.

How the values were obtained:
[1] = target: T1, C-C chemokine receptor type 2 (Homo sapiens, UniProt P41597); assay: Displacement of 125I-hMCP1 from CCR2 expressed in human peripheral blood monocytes after 60 mins; type: cell-based
Summary of the method: (§1)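 Primary human blood monocytes, which express CCR2 endogenously, were incubated with 125I-hMCP-1 (2200 Ci/mmol) and the unlabeled compound. Incubation was 60 min at room temperature in 50 mM Hepes, 5 mM MgCl2 and 1 mM CaCl2, pH 7.4. Bound label was collected by filtration through PEI-presoaked GF/B filters and washed with 25 mM Hepes pH 7.5 containing 500 mM NaCl. Filters were then dried and counted by scintillation. Values are the mean of at least two experiments.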
Target sequence in this assay (P41597 whole entry): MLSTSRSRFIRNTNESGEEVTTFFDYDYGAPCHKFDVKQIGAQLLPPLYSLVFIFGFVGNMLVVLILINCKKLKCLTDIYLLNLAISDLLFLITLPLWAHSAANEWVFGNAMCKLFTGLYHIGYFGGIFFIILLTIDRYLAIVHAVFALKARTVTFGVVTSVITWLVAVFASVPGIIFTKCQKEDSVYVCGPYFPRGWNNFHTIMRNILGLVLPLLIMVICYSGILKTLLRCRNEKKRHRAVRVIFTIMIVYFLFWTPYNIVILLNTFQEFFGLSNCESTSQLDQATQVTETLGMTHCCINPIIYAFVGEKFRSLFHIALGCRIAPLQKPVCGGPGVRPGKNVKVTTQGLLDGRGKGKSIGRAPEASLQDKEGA

[2] = target: T1, C-C chemokine receptor type 2; assay: Antagonist activity against human CCR2 receptor assessed as inhibition of MCP1-induced migration of human peripheral blood monocytes at 300 nM; type: functional; parameters: scale not given: the % may be the effect or the level left
Target sequence in this assay (P41597 whole entry, looked up): as the sequence (P41597 whole entry) above

[3] = target: T1, C-C chemokine receptor type 2; assay: Displacement of 125I-hMCP1 from CCR2 expressed in human peripheral blood monocytes less than 10 uM after 60 mins; type: cell-based; summary of the method: as §1
Target sequence in this assay (P41597 whole entry): as above

[4] = Oral bioavailability in Sprague-Dawley rat at 2 mg/kg; type: ADME, organism-based; settings: in vivo
[5] = target: C-C chemokine receptor type 5 (Homo sapiens, UniProt P51681); assay: Inhibition of CCR5
[6] = Half life in Sprague-Dawley rat; type: ADME, organism-based; settings: in vivo
[7] = Volume of distribution in Sprague-Dawley rat; type: ADME, organism-based; settings: in vivo
[8] = Clearance in Sprague-Dawley rat at 1 mg/kg, iv and 2 mg/kg, po; type: ADME, organism-based; settings: in vivo
[9] = target: T1, C-C chemokine receptor type 2; assay: Displacement of 125I-hMCP1 from CCR2 expressed in human peripheral blood monocytes at 10 uM after 60 mins; type: cell-based
Target sequence in this assay (P41597 whole entry, looked up): as the sequence (P41597 whole entry) above

[10] = target: T1, C-C chemokine receptor type 2; assay: Displacement of 125I-hMCP1 from CCR2 expressed in human peripheral blood monocytes at 1 uM after 60 mins; type: cell-based
Target sequence in this assay (P41597 whole entry, looked up): as the sequence (P41597 whole entry) above

Chain of C-C chemokine receptor type 5 (P51681 whole entry): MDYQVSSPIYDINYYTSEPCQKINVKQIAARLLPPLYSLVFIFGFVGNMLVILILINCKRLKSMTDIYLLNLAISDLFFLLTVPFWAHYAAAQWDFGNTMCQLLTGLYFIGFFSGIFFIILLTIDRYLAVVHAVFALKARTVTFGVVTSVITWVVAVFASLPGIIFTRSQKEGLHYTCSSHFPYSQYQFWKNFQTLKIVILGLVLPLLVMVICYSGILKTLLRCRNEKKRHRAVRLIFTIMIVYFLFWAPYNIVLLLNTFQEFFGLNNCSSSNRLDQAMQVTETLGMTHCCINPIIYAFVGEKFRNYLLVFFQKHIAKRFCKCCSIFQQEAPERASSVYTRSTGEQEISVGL

| SMILES | IC50 [1] [µM] | also measured |
| --- | --- | --- |
| COC(=O)[C@H](CCCNC(=N)N)NC(=O)CCCOc1cc(-c2cc(Cl)cc(Cl)c2)nn1-c1ccc2ccccc2c1 | 7.6 |  |
| CCN(CC)CCCC(C)NC(=O)CCCc1cc(-c2cccc(Cl)c2)nn1-c1ccc2ccccc2c1 (centres undefined) | 0.168 | Activity [2]: 57% |
| CCN(CC)CCCCNC(=O)CCCc1cc(-c2cc(Cl)cc(Cl)c2)nn1-c1ccc2ccccc2c1 | 1.23 |  |
| CCCC(CCCN(CC)CC)NC(=O)CCOc1cc(-c2cc(Cl)cc(Cl)c2)nn1-c1ccc2ccccc2c1 (centres undefined) | 0.044 |  |
| COC(=O)[C@H](CCCNC(=N)N)NCCCCc1cc(-c2cc(Cl)cc(Cl)c2)nn1-c1ccc2ccccc2c1 |  | IC50 [3]: Not Active |
| CCN(CC)CCCC(C)NC(=O)CCCc1cc(-c2cccc(C(F)(F)F)c2)nn1-c1ccc2ccccc2c1 (centres undefined) | 0.207 |  |
| CCN(CC)CCCC(C)NC(=O)CCCc1cc(-c2cc(Cl)cc(Cl)c2)nn1-c1ccc2ccccc2c1 (centres undefined) | 0.108 | bioavailability [4]: 5%; IC50 [5]: 0.22 µM; half-life [6]: 6.52 h; Vd [7]: 13 L/kg; clearance [8]: 28.1 mL/min/kg |
| CCN(CC)CCCC(C)NC(=O)CCNc1cc(-c2cc(Cl)cc(Cl)c2)nn1-c1ccc2ccccc2c1 (centres undefined) | 0.03 |  |
| CCN(CC)CCCC(C)NC(=O)CCCc1cc(-c2cccc(F)c2)nn1-c1ccc2ccccc2c1 (centres undefined) | 0.522 |  |
| CCN(CC)CCCC(C)NC(=O)CCCc1cc(-c2ccccc2Cl)nn1-c1ccc2ccccc2c1 (centres undefined) |  | Activity [9]: 69% |
| COC(=O)[C@H](Cc1c[nH]cn1)NC(=O)CCCc1cc(-c2cc(Cl)cc(Cl)c2)nn1-c1ccc2ccccc2c1 | 2.84 |  |
| CCN(CC)CCCC(C)NC(=O)CCCc1cc(-c2ccc(Cl)cc2)nn1-c1ccc2ccccc2c1 (centres undefined) | 0.442 | Activity [2]: inactive |
| CN(C)CCCCNC(=O)CCCc1cc(-c2cc(Cl)cc(Cl)c2)nn1-c1ccc2ccccc2c1 | 1.8 |  |
| COC(=O)[C@H](CCCNC(=N)N)NC(=O)CCOc1cc(-c2cc(Cl)cc(Cl)c2)nn1-c1ccc2ccccc2c1 | 0.062 |  |
| COC(=O)[C@H](CCCNC(=N)N)NC(=O)CCNc1cc(-c2cc(Cl)cc(Cl)c2)nn1-c1ccc2ccccc2c1 | 0.043 |  |
| COC(=O)[C@H](CCCN=C(N)N)NC(=O)CCc1cc(-c2cc(Cl)cc(Cl)c2)nn1-c1ccc2ccccc2c1 | 4.74 |  |

| SMILES | IC50 [1] [µM] | also measured |
| --- | --- | --- |
| CCC(C)CC(CCCN(CC)CC)NC(=O)CCOc1cc(-c2cc(Cl)cc(Cl)c2)nn1-c1ccc2ccccc2c1 (centres undefined) | 0.107 |  |
| CCN(CC)CCCC(C)NC(=O)CCCc1cc(-c2cc(C(F)(F)F)cc(C(F)(F)F)c2)nn1-c1ccc2ccccc2c1 (centres undefined) | 0.634 |  |
| CCN(CC)CCCC(C)NC(=O)CCCc1cc(-c2cc(Cl)cc(Cl)c2)nn1-c1cc(C(F)(F)F)cc(C(F)(F)F)c1 (centres undefined) | 6.47 |  |
| COC(=O)[C@H](CCCNC(=N)N)NC(=O)c1cccc(-c2cc(-c3cc(Cl)cc(Cl)c3)nn2-c2ccc3ccccc3c2)c1 |  | IC50 [3]: Not Active |
| O=C(CCCc1cc(-c2cc(Cl)cc(Cl)c2)nn1-c1ccc2ccccc2c1)NCCCc1ccc2c(n1)NCCC2 | 9.33 |  |
| O=C(CCCc1cc(-c2cc(Cl)cc(Cl)c2)nn1-c1ccc2ccccc2c1)NCCCc1ccncc1 | 1.12 |  |
| CCCCC(CCCN(CC)CC)NC(=O)CCOc1cc(-c2cc(Cl)cc(Cl)c2)nn1-c1ccc2ccccc2c1 (centres undefined) |  | Activity [10]: 52% |
| CCN(CC)CCCC(CC(C)C)NC(=O)CCOc1cc(-c2cc(Cl)cc(Cl)c2)nn1-c1ccc2ccccc2c1 (centres undefined) | 0.074 |  |
| COC(=O)[C@H](CCCNC(=N)N)NC(=O)CCCc1cc(-c2cc(Cl)cc(Cl)c2)nn1-c1ccc2ccccc2c1 | 0.221 | bioavailability [4]: 0%; IC50 [5]: 0.063 µM; half-life [6]: 2.49 h; Vd [7]: 0.98 L/kg; clearance [8]: 8.3 mL/min/kg |
| CCN(CC)CCCC(C)NC(=O)CCCc1cc(-c2cccc(OC)c2)nn1-c1ccc2ccccc2c1 (centres undefined) | 2.39 |  |
| CCN(CC)CCCC(NC(=O)CCOc1cc(-c2cc(Cl)cc(Cl)c2)nn1-c1ccc2ccccc2c1)C(C)C (centres undefined) | 0.006 | IC50 [5]: 1.61 µM |
| COC(=O)[C@H](CCCNC(=N)N)NC(=O)CC(=O)Nc1cc(-c2cc(Cl)cc(Cl)c2)nn1-c1ccc2ccccc2c1 |  | IC50 [3]: Not Active |
| CCN(CC)CCCC(C)NC(=O)CCCc1cc(-c2cc(Cl)cc(Cl)c2)nn1-c1ccccc1 (centres undefined) |  | Activity [9]: 69% |
| CCC(CCCN(CC)CC)NC(=O)CCOc1cc(-c2cc(Cl)cc(Cl)c2)nn1-c1ccc2ccccc2c1 (centres undefined) | 0.009 |  |
| CCN(CC)CCCC(C)NC(=O)CCOc1cc(-c2cc(Cl)cc(Cl)c2)nn1-c1ccc2ccccc2c1 (centres undefined) | 0.066 |  |
